Apaf-1 act: activators of human Apaf-1 apoptosome, primary screen, biochemical, DEVD-Rh110 fluorescence, uHTS. Apoptotic protease-activating factor 1 (Homo sapiens), O14727. Apaf-1 apoptosome caspase-3 activation; stronger effect = lower value. activity change, negative = activation, % at 20 µM. hit rate 0.31% among 330,000;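 active = activity change at or below -40% at 20 µM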
Target sequence (O14727 whole entry, looked up): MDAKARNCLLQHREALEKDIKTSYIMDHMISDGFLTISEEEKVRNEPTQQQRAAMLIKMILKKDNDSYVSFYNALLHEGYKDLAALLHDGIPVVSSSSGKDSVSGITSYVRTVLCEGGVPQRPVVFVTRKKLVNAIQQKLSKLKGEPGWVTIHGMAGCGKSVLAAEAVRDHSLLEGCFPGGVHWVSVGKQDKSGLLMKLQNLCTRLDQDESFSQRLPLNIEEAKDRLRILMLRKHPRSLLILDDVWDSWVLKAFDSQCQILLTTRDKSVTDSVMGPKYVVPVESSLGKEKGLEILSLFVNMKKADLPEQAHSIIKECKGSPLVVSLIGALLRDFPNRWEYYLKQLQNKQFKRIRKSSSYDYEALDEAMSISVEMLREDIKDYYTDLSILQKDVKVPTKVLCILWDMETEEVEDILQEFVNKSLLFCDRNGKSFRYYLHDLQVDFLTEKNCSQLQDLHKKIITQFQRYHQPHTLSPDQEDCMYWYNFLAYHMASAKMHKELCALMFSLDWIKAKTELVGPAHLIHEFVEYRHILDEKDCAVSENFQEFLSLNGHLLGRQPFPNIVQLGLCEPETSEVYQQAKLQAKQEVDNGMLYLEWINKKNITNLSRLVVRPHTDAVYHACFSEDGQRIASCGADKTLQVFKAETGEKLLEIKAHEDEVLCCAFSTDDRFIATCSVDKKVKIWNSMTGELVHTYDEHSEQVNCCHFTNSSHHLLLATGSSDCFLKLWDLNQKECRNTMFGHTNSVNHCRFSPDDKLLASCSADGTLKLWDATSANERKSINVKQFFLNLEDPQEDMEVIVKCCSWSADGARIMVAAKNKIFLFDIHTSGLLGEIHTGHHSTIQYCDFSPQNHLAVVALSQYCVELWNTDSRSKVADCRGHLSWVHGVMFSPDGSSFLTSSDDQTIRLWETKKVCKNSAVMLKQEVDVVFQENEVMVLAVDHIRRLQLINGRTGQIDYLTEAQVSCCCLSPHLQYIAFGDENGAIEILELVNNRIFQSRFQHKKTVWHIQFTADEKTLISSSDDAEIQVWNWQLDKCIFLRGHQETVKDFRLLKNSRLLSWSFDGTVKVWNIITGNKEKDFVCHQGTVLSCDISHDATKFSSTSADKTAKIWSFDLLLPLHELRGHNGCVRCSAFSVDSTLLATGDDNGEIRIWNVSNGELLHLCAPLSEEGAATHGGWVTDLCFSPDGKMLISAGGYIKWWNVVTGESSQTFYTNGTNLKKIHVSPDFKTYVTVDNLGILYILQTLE
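Material: reconstituted apoptosome of Apaf-1, cytochrome c, caspase-9, procaspase-3; times: 30 min preincubation, 50 min reaction, room temperature; measured by: fluorescence, 540 nm emission, 480 nm excitation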
Rh110 act interf: Rh110 fluorescence interference by putative Apaf-1 activators, confirmation, artefact control for Apaf-1 activator project, biochemical, 20 µM; fluorescence interference (activity change), % at 20 µM, hits read low; shares compounds with Apaf-1 act; 980 tested, under 10 active; quenched caspase reaction, Ex480/Em540;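 active = mean activity change at or below -40% when tested at 20 µM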
Apaf-1 act conf2: Apaf-1 activators, single-dose retest, confirmation, biochemical, fluorescence, DEVD-Rh110, 20 µM. AID 504617, 2011. activity change, negative = activation, % at 20 µM. shares compounds with Apaf-1 act. reconstituted apoptosome caspase-3 activity; stronger effect = lower value. hit rate 5% among 980;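 active = mean activity change at or below -40%, meaning activation of 40% or more, at 20 µM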
Apaf1 act interf: fluorescence interference of Apaf-1 activator hits, dose response, artefact control for Apaf-1 activator project | 55 tested, under 10 active | shares compounds with Apaf-1 act | fluorescence interference counterscreen, Apaf-1 activator assay | EC50, µM; call rule not given here
Of the large screens only hits and unclear results are named; the others gave an inactive call (follow-up assays come after a bar, where shown). The list is a sample of the results.

Cc1noc(C)c1S(=O)(=O)N1CCCC(C(=O)NCC2CCCO2)C1 (stereo unspecified)	Apaf-1 act -89.4 | Rh110 act interf inactive | Apaf-1 act conf2 inactive
CCC(=O)OCCNc1cc(Sc2nc3ccccc3s2)c2nonc2c1[N+](=O)[O-]	none
COCCCNC(=O)c1c(N)n(-c2ccccc2)c2nc3ccccc3nc12	none
Cc1ccccc1NC1=C/C(=N\S(=O)(=O)c2ccc(C(=O)O)cc2)c2ccccc2C1=O	none
CC1(C)Nc2ccc(O)cc2-c2c1ssc2=S	none
O=C(O)CCCNC(=O)C(c1ccccc1)c1ccccc1	none
Cc1nn(-c2ccccc2)c(N2CCCC2)c1/C=C1\N=C(c2ccc(OC(C)C)cc2)OC1=O	none
CC(C)c1nccn1S(=O)(=O)c1cc(Cl)ccc1Cl	Apaf-1 act -40.7 | Rh110 act interf inactive | Apaf-1 act conf2 inactive
O=C1/C(=C/Nc2ccc3c(c2)OCO3)CCc2ccccc21	none
COc1ccc(S(=O)(=O)Nc2cc(SCC(=O)O)c(O)c3ccccc23)cc1	none
CC(C)[C@@H]1CN=C(N)N1C[C@@H]1CCCN1C[C@H](C)N1C[C@@H](Cc2ccccc2)N(CCc2ccc(Cl)c(Cl)c2)C1=N	none
COc1cc(CNc2ccc(N3CCOCC3)cc2)cc(Br)c1OC	Apaf-1 act -85 | Rh110 act interf inactive | Apaf-1 act conf2 inactive
CCc1ccc(S(=O)(=O)Nc2cc(SCC(=O)O)c(O)c3ccccc23)cc1	none
CCSc1ncc(Cl)c(C(=O)Nc2ccc(S(=O)(=O)Nc3ncccn3)cc2)n1	Apaf-1 act -76 | Rh110 act interf inactive | Apaf-1 act conf2 inactive
Cc1cc(C)c(S(=O)(=O)/N=C2\C=C(Nc3ccc(C(=O)O)cc3)C(=O)c3ccccc32)c(C)c1	none
Cc1ccn2c(NC3CCCCC3)c(-c3cccc(SC4CCCCC4)c3)nc2c1	none
COc1ccc(OCc2cc(C(=O)NC3CCOC(C)(C)C3)no2)c2ccccc12 (stereo unspecified)	none
COCCNC(=O)c1c(N)n(CCCn2ccnc2)c2nc3ccccc3nc12	none
NC(=O)c1c(NC(=O)CCCn2cnc([N+](=O)[O-])n2)sc2c1CCCC2	Apaf-1 act -90.3 | Rh110 act interf inactive | Apaf-1 act conf2 inactive
CCOC(=O)c1[nH]c(=O)c2ccccc2c1O	none
O=C(CCC1CCCCC1)NCCN1C2=NC[C@@H](Cc3ccccc3)N2C[C@H]1Cc1ccc(O)cc1	none
O=C(O)c1cccc(NC2=C(n3nnc4ccccc43)C(=O)c3ccccc3C2=O)c1	none
Cc1cccc(OCc2nc3ccccc3c(=O)n2N)c1	Apaf-1 act -92 | Rh110 act interf inactive | Apaf-1 act conf2 inactive
CCCn1nc(C(=O)Nc2ccc(-n3cnnn3)cc2)c2ccccc2c1=O	none
Nc1ccc(N)c(C(=O)O)c1	none
CCCN(CC(=O)Nc1ccccc1C)C(=O)C1CC(=O)N(c2ccccc2C(C)CC)C1 (stereo unspecified)	none
CN(C)CCCNS(=O)(=O)c1ccc(N2CCC(c3ccc(Cl)cc3)=N2)cc1	none
COc1ccc(/C(O)=C2/C(=O)C(=O)N(Cc3ccco3)C2c2cccs2)cc1 (stereo unspecified)	Apaf-1 act -64 | Rh110 act interf inactive | Apaf-1 act conf2 inactive
Cc1ccc(C)c(S(=O)(=O)/N=C2\C=C(NS(=O)(=O)c3ccccc3)C(=O)c3ccccc32)c1	none | Apaf1 act interf inactive
O=C(c1ccccc1)N1CCCC(c2ccc(Cl)cc2)=N1	Apaf-1 act -41 | Rh110 act interf inactive | Apaf-1 act conf2 inactive
CCC1(c2ccccc2)NC(=O)N(CC(=O)Nc2cc(Cl)ccc2N2CCN(C)CC2)C1=O (stereo unspecified)	none
COC(=O)CCC(=O)OC1(C)C(=O)C=C2C=C(C3CC3)N(CC(C)C)C=C2C1=O (stereo unspecified)	none
CCN(CC)S(=O)(=O)c1ccc(Cl)c(NC(=O)c2ccc(C#N)cc2)c1	Apaf-1 act -270 | Rh110 act interf inactive | Apaf-1 act conf2 inactive
S=C1NCCc2ccc(Cl)cc2C1c1ccccc1Cl (stereo unspecified)	Apaf-1 act -514 | Rh110 act interf inactive | Apaf-1 act conf2 inactive
CC(C)CCC(C)N=Cc1c(O)n(Cc2ccccc2)c(=O)c2ccccc12 (stereo unspecified)	none
O=C1C(Cl)=C(NCc2cccnc2)C(=O)c2ccccc21	none
O=S(=O)(Nc1ccc(O)c2ccccc12)c1ccc(Br)cc1	none
CCCCCCCCCCCCCCCCn1cc[n+](C)c1	none
Cc1cc(C)cc(OCC(=O)Nc2ccc(N3CCCC3)cc2)c1	none
Cc1cccc(N(Cc2ccccc2)C(=O)C2CCN(C(=O)c3ccccc3C)CC2)c1	none
COc1ccc(OC)c(NC(=O)CS(=O)(=O)Cc2nc(-c3ccccc3C)oc2C)c1	Apaf-1 act -50.0 | Rh110 act interf inactive | Apaf-1 act conf2 inactive
Oc1ccc(Br)cc1-c1nc2cnccn2c1NC1CCCC1	Apaf-1 act -566.0 | Rh110 act interf inactive | Apaf-1 act conf2 inactive
CCOc1ccc(NC(=O)CN(C)C(=O)c2ccc(COc3ccccc3)cc2)cc1OCC	none
CN(c1ccccc1)S(=O)(=O)c1cccc(C(=O)NCc2ccccc2CN2CCCC2)c1	none
CCN(CC(=O)Nc1ccccc1OC)C(=O)CN1C(=O)NC(C)(c2ccccc2)C1=O (stereo unspecified)	none
COc1ccccc1N(/N=C1\Sc2ccccc2C1=O)C(C)=O	none
CCOc1ccc(OCc2ccc(C(=O)Nc3cccnc3)cc2)cc1	Apaf-1 act -51 | Rh110 act interf inactive | Apaf-1 act conf2 inactive
Cc1cc(C(=O)COc2cccc3cccnc23)c(C)n1C	none
COc1ccc(NC(=S)Nc2cccc3ccccc23)cc1OC	none
CC(Cn1nnc2ccccc21)C(=O)O (stereo unspecified)	Apaf-1 act -106.7 | Rh110 act interf inactive | Apaf-1 act conf2 inactive
CN(C)CC/C=C1\c2ccccc2Sc2ccc(Cl)cc21	none
C=CCn1c(NC(=O)c2ccccc2Cl)c(C#N)c2nc3ccccc3nc21	none
COc1ccc(Cl)cc1C(=O)NNC(=O)COC(=O)c1ccc(Br)o1	Apaf-1 act -41 | Rh110 act interf inactive | Apaf-1 act conf2 inactive
COCCOc1cc(NCc2ccccc2)c2ncn(C(C)C)c2c1	none
CC(=O)c1ccc(NC(=O)c2noc(C(C)C)c2[N+](=O)[O-])cc1	Apaf-1 act -127.1 | Rh110 act interf inactive | Apaf-1 act conf2 inactive
C=CCOc1c(Cl)cc(CNc2ccc(N(C)C)cc2)cc1OC	none
CCN1CCN(Cc2ccc(NC(=O)c3cc(NC(=O)c4cncc(-c5ccc(C#N)cc5)c4)cc(OC)c3)cc2C(F)(F)F)CC1	none
CN(C)CCCN(C(=O)c1ccc(S(=O)(=O)N2CCc3ccccc3C2)cc1)c1nc2ccc(F)cc2s1	none
COc1ccc(C(=O)O)cc1NC(=S)NC(=O)CSc1ccc(Cl)cc1	Apaf-1 act -151.7 | Rh110 act interf inactive | Apaf-1 act conf2 inactive
